# Published values pooled from the literature.
# Lines come from different studies, so protocols differ.
# Target: Serine/threonine-protein kinase ICK (CILK1, Homo sapiens, UniProt Q9UPZ9)
# Sequence (Q9UPZ9 1-632, as in one of the studies): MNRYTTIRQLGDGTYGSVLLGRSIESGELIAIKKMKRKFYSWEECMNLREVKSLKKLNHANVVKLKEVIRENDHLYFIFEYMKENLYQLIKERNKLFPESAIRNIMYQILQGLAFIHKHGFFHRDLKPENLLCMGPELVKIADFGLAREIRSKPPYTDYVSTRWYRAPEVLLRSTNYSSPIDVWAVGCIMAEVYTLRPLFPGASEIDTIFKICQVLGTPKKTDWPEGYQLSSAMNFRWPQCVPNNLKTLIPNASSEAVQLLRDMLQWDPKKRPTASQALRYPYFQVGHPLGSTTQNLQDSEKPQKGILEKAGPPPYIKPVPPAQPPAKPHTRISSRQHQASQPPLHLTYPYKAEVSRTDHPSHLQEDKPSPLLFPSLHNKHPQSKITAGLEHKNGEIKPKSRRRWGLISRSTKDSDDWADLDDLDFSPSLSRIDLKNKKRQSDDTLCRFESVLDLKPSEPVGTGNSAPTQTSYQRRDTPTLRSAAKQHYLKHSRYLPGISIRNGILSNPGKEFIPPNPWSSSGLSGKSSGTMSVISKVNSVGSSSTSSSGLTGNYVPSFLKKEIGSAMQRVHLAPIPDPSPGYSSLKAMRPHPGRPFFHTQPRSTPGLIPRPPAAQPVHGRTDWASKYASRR
SMILES,test,conditions,remaining binding
CNC(=O)Nc1ccc2c(c1)[C@@]1(CC2)OC(=O)N(CC(=O)N(Cc2ccc(F)cc2)[C@@H](C)C(F)(F)F)C1=O,"binding, competition with immobilised ligand",1 µM,67%
CN(C)c1ncc(F)c(-c2cnn3ncccc23)n1,binding,1 µM,89%
C[C@@H](c1ccc(-n2cnc3c(N)ncnc32)cc1)N1CCc2nn(C)c(Cc3ccccc3)c2C1=O,"binding, competition with immobilised ligand",0.1 µM,48%
Cc1cnc(Nc2ccc(C(=O)N3CCC(N4CCCC4)CC3)cc2)nc1-c1cc2ccccc2s1,"binding, competition with immobilised ligand",1 µM,64%
CN(C)C(=O)Cn1cc(-c2nc([C@@](C)(c3ccc(-c4cnc(N)nc4)cc3)C3CC3)no2)cn1,"binding, competition with immobilised ligand",1 µM,100%
C[C@@H]1CCN(c2nccc(-c3cnn4ncccc34)n2)C1,binding,1 µM,58%
O=C(c1ccc(Nc2ncc(Cl)c(-c3cc4ccccc4s3)n2)cc1)N1CCC(N2CCCC2)CC1,"binding, competition with immobilised ligand",1 µM,57%
O=C(Nc1c[nH]nc1C(=O)NC1CCNCC1)c1cc(F)cc(F)c1,"binding, competition with immobilised ligand",1 µM,84%
COc1ncc2cc3ccccc3nc2c1C#N,"binding, competition with immobilised ligand",5 µM,90%
O=C(c1ccc(Nc2nccc(-c3cc4ccccc4s3)n2)cc1)N1CCC(N2CCCC2)CC1,"binding, competition with immobilised ligand",1 µM,74%
CS(=O)(=O)NCC[C@H](NC(=O)c1cncc2c1cnn2-c1ccc(F)cc1)c1ccnc(S(C)(=O)=O)c1,"binding, competition with immobilised ligand",1 µM,100%
CN(C)c1nccc(-c2cnc3ncccn23)n1,binding,1 µM,81%
CN([C@@H]1CCc2c(CC(=O)O)c3ccccc3n2C1)S(=O)(=O)c1ccc(F)cc1,"cell-free assay, competition with immobilised ligand",1 µM,100%
CN(CCCC(F)(F)F)c1nccc(-c2cnn3ncccc23)n1,binding,1 µM,100%
O=C(Nc1cccnn1)N1CCC(=Cc2cccc(Oc3ccc(C(F)(F)F)cn3)c2)CC1,"cell-free assay, competition with immobilised ligand",1 µM,91%
COc1cnc(Nc2cccc(S(N)(=O)=O)c2)nc1N1CCN(c2ccccc2)CC1,"binding, competition with immobilised ligand",1 µM,72%
Cc1c(NC(=O)c2cc(C(N)=O)nc3cc(F)ccc23)c(C(F)(F)F)nn1Cc1ccc(C(C)(C)C)cc1,"cell-free assay, competition with immobilised ligand",1 µM,61%
CN(C)c1nccc(-c2cnn3ncccc23)n1,binding,1 µM,91%
CCN1CCN(Cc2ccc(C(=O)Nc3ccc(C)c(Oc4ccc5c(c4)CC(=O)N5)c3)cc2C(F)(F)F)CC1,"binding, competition with immobilised ligand",1 µM,100%
COc1ccnn2ncc(-c3ccnc(N(C)C)n3)c12,binding,1 µM,74%
c1cncc(-c2cccc(Nc3nccc(NC4CCCCC4)n3)c2)c1,"binding, competition with immobilised ligand",10 µM,50%
